Measured values pooled from the literature.
Each line is one published result; the experiments were not run side by side.
Target: Serine/threonine-protein kinase PLK4 (PLK4, Homo sapiens, UniProt O00444)
Residues used in one study (O00444 1-970): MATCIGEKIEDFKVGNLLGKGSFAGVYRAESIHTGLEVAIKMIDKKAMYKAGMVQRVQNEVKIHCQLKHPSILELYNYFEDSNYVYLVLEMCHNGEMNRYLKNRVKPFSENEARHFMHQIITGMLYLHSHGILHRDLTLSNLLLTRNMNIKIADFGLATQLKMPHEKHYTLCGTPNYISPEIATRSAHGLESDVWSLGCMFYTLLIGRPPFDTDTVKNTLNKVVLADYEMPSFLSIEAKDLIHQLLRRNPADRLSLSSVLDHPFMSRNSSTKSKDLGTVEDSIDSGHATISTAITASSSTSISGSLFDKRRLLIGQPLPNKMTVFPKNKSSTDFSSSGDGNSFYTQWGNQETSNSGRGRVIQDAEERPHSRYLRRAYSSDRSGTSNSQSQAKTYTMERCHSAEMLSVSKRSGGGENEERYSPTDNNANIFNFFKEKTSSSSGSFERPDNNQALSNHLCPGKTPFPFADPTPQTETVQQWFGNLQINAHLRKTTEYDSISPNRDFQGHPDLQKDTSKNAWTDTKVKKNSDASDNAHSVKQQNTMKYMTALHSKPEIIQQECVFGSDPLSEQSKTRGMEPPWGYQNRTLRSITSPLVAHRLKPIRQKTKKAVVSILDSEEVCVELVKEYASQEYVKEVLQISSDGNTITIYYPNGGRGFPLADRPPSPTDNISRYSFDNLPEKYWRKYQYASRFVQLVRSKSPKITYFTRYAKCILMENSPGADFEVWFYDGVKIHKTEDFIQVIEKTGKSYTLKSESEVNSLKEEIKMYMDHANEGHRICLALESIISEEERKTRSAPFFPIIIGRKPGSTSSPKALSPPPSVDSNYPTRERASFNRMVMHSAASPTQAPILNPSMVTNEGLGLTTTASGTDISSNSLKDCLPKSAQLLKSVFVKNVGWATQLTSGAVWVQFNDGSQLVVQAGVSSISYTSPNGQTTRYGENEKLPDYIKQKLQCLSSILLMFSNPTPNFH

Compound | read-out | method | tested at | remaining binding [%]
N[C@H]1CCN(c2nccc(-c3cnn4ncccc34)n2)C1 | binding | – | 1 µM | 100
FC(F)(F)Oc1cccc(-c2cnc3ccc(-c4ccncc4)nn23)c1 | cell-free assay | competition with immobilised ligand | 5 µM | 91
N#CC1(c2ccccn2)CCN(Cc2cc(C(=O)N3CCCC3)c(=O)n3ccccc23)CC1 | cell-free assay | competition with immobilised ligand | 1 µM | 87
COc1cnc(Nc2cccc(S(N)(=O)=O)c2)nc1N1CCN(c2ccccc2)CC1 | binding | competition with immobilised ligand | 1 µM | 99
O=C(NCC1CCOCC1)c1n[nH]cc1NC(=O)c1c(F)cccc1F | binding | competition with immobilised ligand | 1 µM | 75
COc1cc(C(=O)N2CCC(N3CCN(C)CC3)CC2)ccc1Nc1ncc2c(n1)N(C)c1ccccc1C(=O)N2C | binding | competition with immobilised ligand | 10 µM | 0
C[C@@H](c1ccc(-n2cnc3c(N)ncnc32)cc1)N1CCc2nn(C)c(Cc3ccccc3)c2C1=O | binding | competition with immobilised ligand | 0.1 µM | 72
C[C@@H]1CCN(c2nccc(-c3cnn4ncccc34)n2)C1 | binding | – | 1 µM | 100
CCN1CCN(Cc2ccc(C(=O)Nc3ccc(C)c(Oc4ccc5c(c4)CC(=O)N5)c3)cc2C(F)(F)F)CC1 | binding | competition with immobilised ligand | 1 µM | 100
CCCCN(CCCC)C(=O)CN1C[C@H](c2cc(OC)c3c(c2)OCO3)[C@@H](C(=O)O)[C@@H]1CC(C)(C)CCC | cell-free assay | competition with immobilised ligand | 1 µM | 100
F[C@@H]1CCN(c2nccc(-c3cnn4ncccc34)n2)C1 | binding | – | 1 µM | 100
CN1CCN(c2cnc3c(C4CCN(C(=O)c5ccc(OC(F)(F)F)cc5N)CC4)ncnc3c2)CC1 | cell-free assay | competition with immobilised ligand | 1 µM | 83
Cc1cnn2ncc(-c3ccnc(N(C)C)n3)c2c1 | binding | – | 1 µM | 74
CC(=O)Nc1c(C(C)=O)c(=O)n(C)c2nc(-c3ccc(Cl)cc3Cl)c(-c3ccc(Cl)cc3)cc12 | cell-free assay | competition with immobilised ligand | 1 µM | 100
O=C(c1ccc(Nc2nccc(-c3cc4ccccc4s3)n2)cc1)N1CCC(N2CCCC2)CC1 | binding | competition with immobilised ligand | 1 µM | 56
CN([C@@H]1CCc2c(CC(=O)O)c3cc(S(C)(=O)=O)ccc3n2C1)S(=O)(=O)c1ccc(F)cc1 | cell-free assay | competition with immobilised ligand | 1 µM | 100
O=C(NCCCN1CCOCC1)c1ccc(Nc2ncc(Cl)c(-c3ccc(Cl)s3)n2)cc1 | binding | competition with immobilised ligand | 1 µM | 38
